Laboratory results reported in ChEMBL document CHEMBL1145471, “Small molecule regulators of autophagy identified by an image-based high-throughput screen” (Proc Natl Acad Sci U S A, 2007).
Activity calls are given as the source filed them. The rule behind the calls is not given here.

How the values were obtained:
H4 [1] = test: Increase in light chain 3-GFP+ autophagosome vesicle number per cell in human H4 cells at 7.2 uM after 24 hrs by high throughput fluorescence microscopy relative to control; type: functional
In short: (§1)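 H4 cells stably expressing LC3-GFP were grown in DMEM with 10% FBS and 2 mM L-glutamine at 37°C, 5% CO2. They were exposed to each compound for 24 h, with DMSO as negative and rapamycin as positive control. Cells were then fixed in 4% paraformaldehyde and stained with 3 μg/ml DAPI. High-throughput fluorescence imaging scored LC3-GFP spot number, size and intensity, expressed relative to DMSO. Mean ± SD of triplicates; experiments repeated three times.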

H4 [2] = test: Increase in light chain 3-GFP+ autophagosome vesicle area per cell in human H4 cells at 7.2 uM after 24 hrs by high throughput fluorescence microscopy relative to control; type: functional
In short: (§2)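 H4 cells stably expressing LC3-GFP, seeded in 96-well plates and exposed to compound for 24 h; screening concentrations were 3–12 μM, with rapamycin 0.22 μM and bafilomycin A1 0.40 μM. Cells fixed in 4% paraformaldehyde and stained with 3 μg/ml DAPI. Number, size and intensity of LC3-GFP spots measured by high-throughput fluorescence microscopy and expressed as percent of DMSO-treated wells. Rapamycin was the positive control. Triplicate wells, mean ± SD; experiments repeated three times.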

H4 [3] = test: Increase in light chain 3-GFP+ autophagosome vesicle intensity per cell in human H4 cells at 7.2 uM after 24 hrs by high throughput fluorescence microscopy relative to control; type: functional; in short: as §1
H4 [4] = test: Effect on FYVE-RFP+ vesicle intensity per cell in human H4 cells after 2 hrs relative to control; type: functional; parameters: concentration or dose not given beside the values
In short: (§3)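 H4 cells stably expressing FYVE-RFP (H4-FYVE), grown in DMEM with 10% FBS, penicillin/streptomycin and 2 mM L-glutamine at 37°C, 5% CO2, seeded in 96-well plates and exposed to compound. Fixed in 4% paraformaldehyde, nuclei stained with 3 μg/ml DAPI, FYVE-RFP+ vesicles quantified by high-throughput fluorescence microscopy against DMSO control. Triplicate wells, mean ± SD.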

H4 [5] = test: Effect on FYVE-RFP+ vesicle intensity per cell in human H4 cells after 4 hrs relative to control; type: functional; parameters: concentration or dose not given beside the values; in short: as §3
H4 [6] = test: Effect on FYVE-RFP+ vesicle intensity per cell in human H4 cells after 8 hrs relative to control; type: functional; parameters: concentration or dose not given beside the values; in short: as §3
H4 [7] = test: Increase in long-lived protein degradation in human H4 cells after 1 hr relative to control; type: functional; parameters: concentration or dose not given beside the values
H4 [8] = test: Increase in long-lived protein degradation in human H4 cells after 2 hrs relative to control; type: functional; parameters: concentration or dose not given beside the values
H4 [9] = test: Increase in long-lived protein degradation in human H4 cells after 4 hrs relative to control; type: functional; parameters: concentration or dose not given beside the values
H4 [10] = test: Increase in long-lived protein degradation in human H4 cells after 24 hrs relative to control; type: functional; parameters: concentration or dose not given beside the values
H4 [11] = test: Induction of light chain 3-GFP level in human H4 cells at 7.2 uM after 24 hrs by high throughput fluorescence microscopy relative to control; type: functional
In short: (§4)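 H4 cells stably expressing LC3-GFP, grown in DMEM with 10% FBS, penicillin/streptomycin and 2 mM L-glutamine at 37°C, 5% CO2. Cells were seeded in 96-well plates and exposed to library compounds at 3–12 μM for 24 h, then fixed in 4% paraformaldehyde and stained with 3 μg/ml DAPI. LC3-GFP spot number, size and intensity were measured by high-throughput fluorescence microscopy and expressed relative to DMSO. Triplicates, mean ± SD.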

H4 [12] = test: Increase in ratio of light chain 3 subunit 2 to light chain 3 subunit 1 in human H4 cells at 4.8 uM after 4 hrs by Western blot; type: functional, cell-based
In short: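 H4 cells were treated with each compound for 4 h, then lysed. Lysates were immunoblotted with anti-LC3 antibody, with actin as loading control. LC3II and LC3I bands were compared as an LC3II/LC3I ratio.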

[13] = molecular target: Serine/threonine-protein kinase mTOR (Homo sapiens, UniProt P42345); test: Effect on mTOR phosphorylation in human H4 cells at 4.8 uM after 4 hrs; type: cell-based
In short: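 H4 cells exposed to compound for 4 h. Lysates analysed by Western blot with anti-phospho and anti-total mTOR antibodies, with actin as loading control. Rapamycin served as reference.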

H4 [14] = test: Increase in light chain 3-GFP+ autophagosome vesicle number per cell in human H4 cells at 4.8 uM after 24 hrs by high throughput fluorescence microscopy relative to control; type: functional; in short: as §1
H4 [15] = test: Increase in light chain 3-GFP+ autophagosome vesicle area per cell in human H4 cells at 4.8 uM after 24 hrs by high throughput fluorescence microscopy relative to control; type: functional; in short: as §2
H4 [16] = test: Increase in light chain 3-GFP+ autophagosome vesicle intensity per cell in human H4 cells at 4.8 uM after 24 hrs by high throughput fluorescence microscopy relative to control; type: functional; in short: as §1
H4 [17] = test: Increase in FYVE-RFP+ vesicle intensity per cell in human H4 cells after 2 hrs relative to control; type: functional; parameters: concentration or dose not given beside the values; in short: as §3
H4 [18] = test: Increase in FYVE-RFP+ vesicle intensity per cell in human H4 cells after 4 hrs relative to control; type: functional; parameters: concentration or dose not given beside the values; in short: as §3
H4 [19] = test: Increase in FYVE-RFP+ vesicle intensity per cell in human H4 cells after 8 hrs relative to control; type: functional; parameters: concentration or dose not given beside the values; in short: as §3
H4 [20] = test: Induction of light chain 3-GFP level in human H4 cells at 4.8 uM after 24 hrs by high throughput fluorescence microscopy relative to control; type: functional; in short: as §4
H4 [21] = test: Increase in light chain 3-GFP+ autophagosome vesicle number per cell in human H4 cells at 6.6 uM after 24 hrs by high throughput fluorescence microscopy relative to control; type: functional; in short: as §1
H4 [22] = test: Increase in light chain 3-GFP+ autophagosome vesicle area per cell in human H4 cells at 6.6 uM after 24 hrs by high throughput fluorescence microscopy relative to control; type: functional; in short: as §2
H4 [23] = test: Increase in light chain 3-GFP+ autophagosome vesicle intensity per cell in human H4 cells at 6.6 uM after 24 hrs by high throughput fluorescence microscopy relative to control; type: functional; in short: as §1
H4 [24] = test: Induction of light chain 3-GFP level in human H4 cells at 6.6 uM after 24 hrs by high throughput fluorescence microscopy relative to control; type: functional; in short: as §4
H4 [25] = test: Increase in light chain 3-GFP+ autophagosome vesicle area per cell in human H4 cells at 5.7 uM after 24 hrs by high throughput fluorescence microscopy relative to control; type: functional
In short: (§5)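 H4 cells stably expressing LC3-GFP, seeded in 96-well plates and exposed to compound for 24 h; fixed in 4% paraformaldehyde, nuclei stained with 3 μg/ml DAPI. Automated fluorescence microscopy scored number, size and intensity of LC3-GFP spots; values expressed relative to DMSO-treated wells, rapamycin positive control. Triplicate wells, mean ± SD; experiments repeated three times.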

H4 [26] = test: Increase in light chain 3-GFP+ autophagosome vesicle number per cell in human H4 cells at 5.7 uM after 24 hrs by high throughput fluorescence microscopy relative to control; type: functional
In short: (§6)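 H4 cells stably expressing LC3-GFP, kept in DMEM/10% FBS at 37°C, 5% CO2, were seeded in 96-well plates and exposed to compound for 24 h. Cells were then fixed in 4% paraformaldehyde and stained with 3 μg/ml DAPI. Automated fluorescence microscopy scored the number, size and intensity of LC3-GFP spots. Values are percent of DMSO wells, in triplicate, mean ± SD. Rapamycin served as positive control.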

H4 [27] = test: Increase in light chain 3-GFP+ autophagosome vesicle intensity per cell in human H4 cells at 5.7 uM after 24 hrs by high throughput fluorescence microscopy relative to control; type: functional; in short: as §5
H4 [28] = test: Induction of light chain 3-GFP level in human H4 cells at 5.7 uM after 24 hrs by high throughput fluorescence microscopy relative to control; type: functional; in short: as §6

Row | Structure (SMILES) | Activity (H4 [4]) | Activity (H4 [5]) | Activity (H4 [6]) | Activity (H4 [7]) | Activity (H4 [8]) | Activity (H4 [9]) | Activity (H4 [10]) | also measured
1 | COC(=O)c1c(C)[nH]c(C)c1C(=O)c1ccccc1Cc1ccccc1 | 99.43% | 78.17% | 87.62% | 101.34% | 111.04% | 97.03% | 90.97% | Activity (H4 [1]): 161.73%; Activity (H4 [2]): 18010%; Activity (H4 [3]): 200.83%; Activity (H4 [11]): 132.45%
2 | COC(=O)C1=C(C)NC(C)=C(C(=O)OCCN(C)Cc2ccccc2)C1c1cccc([N+](=O)[O-])c1 (stereo unspecified) [NICARDIPINE] |  |  |  | 84.62% | 126.59% | 122.6% | 121.03% | Activity (H4 [12]): Active; Activity [13]: inactive; Activity (H4 [14]): 169.02%; Activity (H4 [15]): 197.46%; Activity (H4 [16]): 229.64%; Activity (H4 [17]): 132.05%; Activity (H4 [18]): 112.51%; Activity (H4 [19]): 104.77%; Activity (H4 [20]): 131.58%
3 | CCCNCC(O)COc1ccccc1C(=O)CCc1ccccc1 (stereo unspecified) [PROPAFENONE] | 114.69% | 78.75% | 62.87% | 114.56% | 113.22% | 99.78% | 102.73% | Activity (H4 [21]): 210.4%; Activity (H4 [22]): 271.21%; Activity (H4 [23]): 385.97%; Activity (H4 [24]): 99.88%
4 | CC(C)(O)[C@H]1O[C@H]2CC[C@@]3(C)[C@@](O)(CC[C@H]4Cc5c([nH]c6ccccc56)[C@@]43C)C2=CC1=O [PAXILLINE] | 100.56% | 52.37% | 56.82% | 100.56% | 112.34% | 106.27% | 102.35% | Activity (H4 [25]): 185.52%; Activity (H4 [26]): 162.66%; Activity (H4 [27]): 205.83%; Activity (H4 [28]): 119.79%
